Assay results pooled from the literature.
Lines come from different studies, so protocols differ.
Target: Calcium/calmodulin-dependent protein kinase type II subunit gamma (CAMK2G, Homo sapiens, UniProt Q13555)

SMILES | test | setting | measurement | result
CO[C@@H]1[C@H](N(C)C(=O)c2ccccc2)C[C@H]2O[C@]1(C)n1c3ccccc3c3c4c(c5c6ccccc6n2c5c31)C(=O)NC4 | enzyme activity, inhibitor | 1 µM | inhibition | 90%
CN1CCN(C(=O)c2ccc(NC(=O)Nc3ccc(N(C)c4ccnc(Nc5ccc(CS(C)(=O)=O)cc5)n4)cc3)cc2)CC1 | binding | 1 µM | remaining binding | 100%
CCCCC(=O)Nc1ccc(-c2ccc3ncn(CCC)c(=O)c3c2)cn1 | binding, competition with immobilised ligand | 0.5 µM | remaining binding | 100%
C[C@H]1CC[C@H](n2c3cnccc3c3cnc(Nc4ccc5c(n4)CCN(C(=O)CO)C5)nc32)CC1 | binding | 1 µM | remaining binding | 40%
Cc1cc(O)c(-c2ccc([C@@H](C)CN(C)C)cc2)c2c1[nH]c(=O)c1sccc12 | cell-free assay, inhibitor | 0.1 µM, lysate | inhibition | -11.1%
CC(C)S(=O)(=O)c1ccc2nccc(Nc3ccc4sc(C5CCCC5)nc4c3)c2c1 | enzyme activity, inhibitor | 1 µM | activity vs control | 104%
CC#CC(=O)N1CCC[C@H]1c1nc(-c2ccc(C(=O)Nc3ccccn3)cc2)c2c(N)nccn12 | enzyme activity, inhibitor | 1 µM | inhibition | 0%
C1=C/COCc2cc(ccc2OCCN2CCCC2)Nc2nccc(n2)-c2cccc(c2)COC/1 | binding | 0.1 µM | remaining binding | 89%
